Reference: publication PMC7616937 (Chemical communications (Cambridge, England), 2019)
Peptide text beside a SMILES is read from it.

Experiments:
[1] = Kinetics of fiber formation by TEM imaging; format: physicochemical; details: Fig. 2a, b
[2] = Kinetics of fibrillation by Thioflavin T; format: physicochemical; details: Fig. 3g
How it was run: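 Peptide fibrillation was tracked by Thioflavin T fluorescence, either with peptide alone or with lipid vesicles mimicking mammalian plasma membranes. The vesicles were made of 1,2-dioleoyl-sn-glycero-3-phosphocholine (DOPC), cholesterol and sphingomyelin.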

neuronal dysfunction = details: observation from the literature, no reference printed at b17; compare b4, ref 7a; cited from earlier work

Compound	time to mature fibers / completion of self-assembly [1]	ThT fluorescence during kinetic measurement ([2]; peptide only, without lipid vesicles, followed for 96 hours)	effect of addition of lipid vesicles on ThT fluorescence / fibrillation ([2]; with DOPC/Chol/Sph lipid vesicles)	toxicity (neuronal dysfunction)
CC(=O)N[C@@H](CCCCN)C(=O)N[C@@H](CC(C)C)C(=O)N[C@H](C(=O)N[C@@H](Cc1ccccc1)C(=O)N[C@@H](Cc1ccccc1)C(=O)N[C@@H](C)C(=O)N[C@@H](CCC(=O)O)C(N)=O)C(C)C [Aβ(16-22), Ac-KLVFFAE-NH2] (Ac-KLVFFAE-NH2)	four to seven days	dramatic increase in fluorescence	inhibition of the fibrillation process	
Aβ(1-42): full length Aβ peptide				high toxicity
